Measurements reported in BindingDB's records for doi:10.1016/j.bmc.2019.02.023 (Wesleyan University, 2019).

biological target: Beta-lactamase (Enterobacter cloacae, UniProt P05364); experiment: Irreversible inhibition of Enterobacter cloacae P99 beta-lactamase using cephalothin as substrate by spectrophotometric analysis; conditions: read-out: kon (M-1-s-1)
Summary of the method: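 P99 class C β-lactamase (stock concentration by A280, ε 7.1 x 10⁴ M⁻¹cm⁻¹) incubated with inhibitor in 20 mM MOPS pH 7.5, 0.1% BSA, 25 °C. Aliquots diluted 1:50 into 300 μM cephalothin; initial rates followed at 270 nm over time. Titration: 150 nM enzyme with 0–2.0 μM inhibitor to end-point. Time-course and titration data fitted jointly to Scheme 2, k2 fixed at 100 s⁻¹, giving k1, k2/k3 and k_i.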

Beta-lactamase, sequence (P05364 whole entry): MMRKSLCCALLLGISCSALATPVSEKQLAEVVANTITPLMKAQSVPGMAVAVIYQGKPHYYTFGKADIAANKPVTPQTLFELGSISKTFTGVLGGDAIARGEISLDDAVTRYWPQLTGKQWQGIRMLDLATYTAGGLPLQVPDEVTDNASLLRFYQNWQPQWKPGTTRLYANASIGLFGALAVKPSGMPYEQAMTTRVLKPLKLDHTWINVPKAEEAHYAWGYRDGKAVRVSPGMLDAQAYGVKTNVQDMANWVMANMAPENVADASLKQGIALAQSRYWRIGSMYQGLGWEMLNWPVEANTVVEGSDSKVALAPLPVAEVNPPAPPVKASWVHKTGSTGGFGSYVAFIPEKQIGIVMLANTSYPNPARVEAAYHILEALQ

SMILES | kon
CCCCOC(=O)NOC(=O)Oc1ccccc1 | 1100 M⁻¹ s⁻¹
O=C(O)CCCCOC(=O)NOC(=O)Oc1ccccc1 | 8500 M⁻¹ s⁻¹
N[C@H](CCCOC(=O)NOC(=O)Oc1ccccc1)C(=O)O | 16000 M⁻¹ s⁻¹
O=C(NOC(=O)Oc1ccccc1)OCCc1ccccc1 | 1400 M⁻¹ s⁻¹
O=C(NOC(=O)Oc1ccccc1)OCc1ccccc1 | 2000 M⁻¹ s⁻¹
